Results on four molecules are retold here after ChEMBL document CHEMBL3352680, “Triterpene lactones from cultures of Ganoderma sp. KM01” (J Nat Prod, 2014).

For one test, the system named is Plasmodium falciparum. The test can be described thus: Antimalarial activity against multidrug-resistant Plasmodium falciparum K1 assessed as reduction in parasite growth by [3H]-hypoxanthine uptake assay. The format is functional, organism-based. The gist of the method:
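P. falciparum K1 (multidrug-resistant) maintained in continuous in vitro culture. Microculture radioisotope technique: growth measured as [3H]-hypoxanthine uptake. IC50 is the concentration giving 50% reduction in parasite growth. Dihydroartemisinin was the positive control.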

The next test deals with MCF7. The test can be described thus: Cytotoxicity against human MCF7 cells up to 10 uM by colorimetric method. The format is functional, cell-based.
In another test the test system is NCI-H187 (human). The experiment in a line: Cytotoxicity against human NCI-H187 cells up to 10 uM by colorimetric method.
The subject of a further test is KB. The test can be described thus: Cytotoxicity against human KB cells up to 10 uM by colorimetric method. It counts as functional, cell-based.

Each structure is given as a SMILES string. Calls of active or inactive are those of the source. The rule behind the calls is not given here.

What is called IC50 is the concentration that inhibits the measured activity by half. Regarding `C[C@H]1[C@@H](O)O[C@@H]2O[C@@]3(C)CC[C@H]4[C@H](C)CC[C@@H]1[C@@]24OO3` [ARTENIMOL], the IC50 with Plasmodium falciparum was 0.004 µM.

Turning to `CC1=CC[C@@H]([C@@H](C)[C@H]2CC[C@@]3(C)C4=C(C=C5C=CC(=O)OC(C)(C)[C@@H]5CC4)CC[C@]23C)OC1=O`, the result in the test on MCF7, in the test with NCI-H187 (human) and in the test on KB was inactive. In addition, the IC50 in the test with Plasmodium falciparum is 6 µM.

Take `CC1=CC[C@]2(OC[C@]34CCC5=C(CC[C@@H]6C(=C5)C=CC(=O)OC6(C)C)[C@]3(C)CC[C@@H]4[C@@H]2C)OC1=O`: the result in the test with MCF7, with NCI-H187 (human) and in the test on KB was inactive. For the same molecule, the IC50 with Plasmodium falciparum worked out at 10 µM.

`CC(=O)O[C@@H]1C[C@H]([C@H](C)[C@H]2CC=C(C)C(=O)O2)[C@@]2(C)CCC3=C(CC[C@@H]4C(=C3)C=CC(=O)OC4(C)C)[C@]12C` [COLOSSOLACTONE E]: the result with MCF7, with NCI-H187 (human) and in the test on KB was inactive. Further, in the test on Plasmodium falciparum, the IC50 came to 10 µM.
